Shown are actives, neighbours in structure and some others; about 1.8% of the full set was active somewhere.
CASP6 VEID inh = human caspase-6 inhibitors, primary screen, biochemical, VEID-R110 fluorescence, single point, set 2; P55212; purified caspase-6, Z-VEID-R110 cleavage fluorescence; inhibition, % at 12.5 µM; actives 0.53% (n = 350,000); AID 686996, 2013;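 active = mean inhibition across replicates at least about 35%, with every replicate also reaching that limit, limit read from the data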
NSD2 HMT inh = NSD2 histone methyltransferase inhibitors, primary screen, biochemical, AlphaScreen, single concentration, set 2. Histone-lysine N-methyltransferase NSD2 (Homo sapiens), O96028. NSD2 peptide methylation, 120 min. inhibition, % at 12.5 µM. actives 0.54% (n = 310,000); in the data active = inhibition above about 50%
UHRF1 MBD2 ctr = UHRF1 methylated DNA binding inhibitors, primary screen, counter-screen for MBD2 inhibitor project, biochemical, TR-FRET, human UHRF1, single concentration; E3 ubiquitin-protein ligase UHRF1 (Homo sapiens), Q96T88; UHRF1 binding to methylated oligo; inhibition, % at 4.4 µM; actives 0.75% (n = 370,000); AID 687016, 2013; in the data active = inhibition above about 21%;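 note: UHRF1 SRA domain binding a hemimethylated CpG hairpin DNA probe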
MBD2 inh = inhibitors of MBD2 binding to methylated DNA, primary screen, biochemical, TR-FRET, DNA-binding domain, human; actives 0.31% (n = 370,000); inhibition, % at 4.4 µM; AID 686964, 2013; MBD2 binding to methylated oligonucleotide; Methyl-CpG-binding domain protein 2 (Homo sapiens), Q9UBB5; in the data active = inhibition above about 13%
LEDGF integ inh = blockers of LEDGF/p75-dependent integrase strand transfer – biochemical, TR-FRET, high throughput, primary screen; AID 743269, 2014; TR-FRET IN-LEDGF/p75 DNA integration, Eu/Cy5; inhibition, % at 3.7 µM; actives 0.64% (n = 370,000); HIV-1 integrase (with human LEDGF/p75);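 active = inhibition above the screen-wide mean plus 3 SD, cut at about 13% in these data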;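 note: signal is the Cy5 over europium emission ratio at 671 and 618 nm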
TDP2 inh = human TDP2 enzyme inhibitors, primary screen, biochemical, epi absorbance, recombinant enzyme; T5PNP hydrolysis, p-nitrophenol absorbance 415 nm; inhibition, % at 12.8 µM; actives 0.34% (n = 370,000); AID 720702, 2013;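 active = inhibition above the mean of all tested compounds plus 3 SD, set per campaign, cut at about 25% in these data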
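Assay system: Recombinant human TDP2 | Quantity: 120 nM TDP2 per well | Incubation: 2 h at 37 °C | Signal: Epi absorbance | Evaluation: Percent inhibition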
Hits are given with their value; – = inactive; · = not tested or not shown.

SMILES	CASP6 VEID inh	NSD2 HMT inh	UHRF1 MBD2 ctr	MBD2 inh	LEDGF integ inh	TDP2 inh
O=C(/C=C1\SC(=O)N(CC(=O)Nc2ccc(F)cc2)C1=O)Nc1ccc(Cl)cc1	–	–	–	–	–	–
CCCCNC(=O)C1C(c2ccc(C(F)(F)F)cc2)=Nc2ccccc2N1C(=O)c1ccc2nc(C)[nH]c2c1 (centres undefined)	39.9	·	–	–	–	–
CN(C)C(=O)c1cc2c(c(-c3cccc(-c4ccccc4F)c3)n1)[C@@H](CCO)N(S(C)(=O)=O)C2	–	·	92	–	–	–
CN(CC(=O)Nc1cccc(F)c1)CC(=O)Nc1cccc2ccccc12	–	–	–	–	–	–
O=Cc1ccc(Oc2nc(Cl)ncc2F)cc1	42	–	–	–	–	–
CCN(C(=S)Nc1cccnc1)c1ccccc1	·	–	–	–	–	–
CC1OC(CC(=O)O)CC2=C1C(=O)c1c(O)cccc1C2=O (centres undefined)	93	95	–	–	40	34
CC1(C(=O)NC(=S)N(Cc2ccccc2)c2ccccn2)CC1(Cl)Cl (centres undefined)	–	–	–	–	–	–
O=c1cc(-c2ccccc2)[nH]n1-c1nc2ccccc2[nH]1	·	–	–	–	–	–
N=c1n(CC(=O)c2cccs2)c2ccccc2n1Cc1ccccc1	–	–	25.1	–	–	–
CCCCNC(=O)C1c2ccccc2OCC(=O)N1C1CC1 (centres undefined)	–	·	21	–	–	–
O=C(NCC[C@H]1CC[C@H](NC(=O)C2CCC2)[C@@H](CO)O1)c1cc(Cl)cc(Cl)c1	–	·	·	·	·	·
COCC(=O)N1C[C@@H](C)[C@H](OC)CN(C)C(=O)c2cc(NC(=O)c3ccccc3)ccc2OC[C@@H]1C	–	·	·	·	·	·
NCC12CC3CC(C1)CC(c1ccc(Cl)cc1)(C3)C2	–	–	21	–	–	–
C/C=C/c1cnc2c(c1)C(=O)N([C@H](C)CO)C[C@@H](C)[C@H](CN(C)S(=O)(=O)c1cn(C)cn1)O2	–	·	·	·	·	·
Cc1ccc(S(=O)(=O)NCC[C@H]2CC[C@H](NC(=O)c3cnccn3)[C@@H](CO)O2)cc1	–	·	·	·	·	·
COc1ccc2c3c([nH]c2c1)[C@@H](CO)N(C(=O)NC(C)C)CC31CCN(Cc2ccc(F)cc2)CC1	–	·	·	·	·	·
O=C1CC(Nc2ccc(N3CCOCC3)cc2)C(=O)N1Cc1ccccc1 (centres undefined)	·	–	–	–	22	–
C[C@H]1CCCCO[C@@H](CN(C)Cc2ccc(C(=O)O)cc2)[C@@H](C)CN([C@@H](C)CO)C(=O)c2cc(NC(=O)CCC(F)(F)F)ccc2O1	–	·	·	·	·	·
COCCCNC(=O)/C(C#N)=C/c1c(N2CCN(C)CC2)nc2c(C)cccn2c1=O	–	–	52	–	–	–
CCC(=O)Nc1nnc(S(=O)(=O)N(C)Cc2ccco2)s1	–	·	21	–	–	–
C[C@@H]1CN([C@@H](C)CO)C(=O)c2cc(-c3ccc(C#N)cc3)cnc2O[C@H]1CN(C)C(=O)CC1CC1	–	·	·	·	·	·
COc1ccc(N2CC(C)(C)[C@H](CC(=O)Nc3ccc(Br)cc3)C2=O)cc1	–	·	–	–	–	–
Cc1ccc(S(=O)(=O)N2CCC(C(=O)N[C@H](C(=O)N3CCN(C)CC3)C(C)C)CC2)cc1	·	–	22	–	–	–
CCOc1ccc(N(C)Cc2cc(=O)oc3ccc(OCC)cc23)cc1	–	–	22	–	–	–
SMILES	CASP6 VEID inh	NSD2 HMT inh	UHRF1 MBD2 ctr	MBD2 inh	LEDGF integ inh	TDP2 inh
C[C@@H]1CN([C@@H](C)CO)S(=O)(=O)c2ccc(C#Cc3ccc(F)cc3)cc2O[C@@H]1CN(C)S(=O)(=O)c1ccc(F)cc1	–	·	·	·	·	·
CC1=NN(c2ccccc2)C(=O)/C1=C/C=C/c1ccccc1	·	–	–	–	–	–
Cn1c(N)c(-c2nc3cccnc3n2C)sc1=S	–	–	24.2	–	–	–
C[C@@H]1CN([C@@H](C)CO)C(=O)Cc2cc(N(C)C)ccc2O[C@@H]1CN(C)Cc1ccccc1	35	·	·	·	·	·
C[C@@H]1CN([C@@H](C)CO)C(=O)c2cc(C#C[C@@H](C)O)cnc2O[C@H]1CN(C)C(=O)Nc1ccc(F)cc1	–	·	·	·	·	·
CC1=C(C(=O)OC(C)C)C(c2cccnc2)C2=C(CCCC2=O)N1 (centres undefined)	·	–	91	–	–	–
CC1CCN(Cc2nnnn2CCCC(=O)NC(c2ccccn2)C(F)(F)F)CC1 (centres undefined)	–	–	–	–	28	–
O=C(CCSc1nc(-c2ccco2)cc(C(F)(F)F)n1)NCc1cccs1	·	–	–	–	–	–
Nc1sccc1C(=O)c1ccc(Cl)cc1	–	–	30	–	–	–
CCOC(=O)c1cnc2ccccc2c1Nc1cccc(C(=O)O)c1	·	–	–	–	–	–
CC=Cc1ccc2n(c1=O)C[C@@H]1[C@@H](CO)[C@H](C(=O)NCCC)[C@H]2N1C(=O)c1ccccc1F (mixture of isomers)	–	·	·	·	·	·
Cc1ccc(S(=O)(=O)N2CCOCC2)cc1NC(=O)CNCc1ccccn1	–	–	27	–	–	–
CC(C)(Oc1ccc(Cl)cc1)C(=O)O	–	·	–	–	–	–
COc1ccc(-n2c(C)cc(/C=C/c3nc(O)c([N+](=O)[O-])c(=O)[nH]3)c2C)cc1	62	–	–	–	–	–
CCCNC(=O)N1C[C@H](C)[C@@H](OC)CN(C)C(=O)c2ccc(NC(C)=O)cc2OC[C@@H]1C	–	·	·	·	·	·
COc1cc(/C=C2\C(=N)N3N=C(S(C)(=O)=O)SC3=NC2=O)ccc1OS(=O)(=O)c1ccc(C)cc1	49.6	–	–	–	–	–
CC(C)(C)c1ccc(OCCCN2CCCC2)cc1	–	–	24.4	–	–	–
CO[C@@H]1CN(C)C(=O)c2ccc(NS(=O)(=O)C3CCCCC3)cc2OC[C@H](C)NC[C@H]1C	–	·	·	·	·	·
O=C(COC(=O)C1CCCCC1)Nc1cc([N+](=O)[O-])ccc1F	–	–	–	–	–	–
CCCNc1nc(Cl)nc(Nc2ccc(Cl)cc2)n1	–	–	–	–	–	–
CCC(=O)N(C)C[C@H]1Oc2cc(-c3cncnc3)ccc2S(=O)(=O)N([C@H](C)CO)C[C@@H]1C	–	·	·	·	·	·
CCOc1ccc(S(=O)(=O)N(CC(=O)N/N=C/c2ccc(-c3ccc([N+](=O)[O-])cc3)o2)c2ccccc2)cc1	·	·	28.0	–	–	–
COc1ccccc1N(CC(O)Cn1c2ccccc2c2ccccc21)S(=O)(=O)c1ccccc1 (centres undefined)	–	·	21.2	–	–	–
